INS promoter act: TRM-6 insulin promoter activation | TRM-6 cells, insulin promoter eGFP reporter, imaging; plate-scaled: unstimulated 0, stimulated control 100 | activation, % at 2 µM | 130,000 tested, 0.81% active;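 active = activation at 2 µM above a set limit, confirmed on inspection of the cell images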;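 note: share of cells whose green reporter signal exceeds an intensity cutoff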
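Material: Human fetal islet-derived TRM-6 cells with tamoxifen-inducible insulin promoter–eGFP reporter | Medium: Low-glucose (5.5 mM) medium with tamoxifen | Probe or stimulus: Tamoxifen inducer, 0.75 µM, in seeding medium | Schedule: Tamoxifen pre-incubation 15 h overnight, then compound exposure 48 h at 37 °C | Detection: High-content imaging of fixed cells with Hoechst nuclear stain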
The depositor's hits bear a star; [ ] = another dose, or the depositor's remark. This is one part of a sample in which hits are shown more often than they occur.

SMILES	INS promoter act
Oc1ccc(CN2CCN(Cc3ccccc3)CC2)c2cccnc12	-50
O=C(CN1C2=NCCCN2c2ccccc21)c1cccc(Br)c1	-8
O=C(NC1CCCc2ccccc21)C1CCN(c2nnc(-n3cccc3)s2)CC1 (stereo not drawn)	186*
Cn1nnnc1SCC(=O)N1c2ccccc2Sc2ccccc21	-9
CCCC(=O)NCn1nnc(-c2ccc(Cl)cc2)n1	488*[fluoresces]
CCc1ccc(-c2csc3ncn(CC(=O)N4CCOCC4)c(=O)c23)cc1	0
O=C(COc1ccc([N+](=O)[O-])cc1)Nc1ccncc1	-6
O=C(O)c1csc(-c2ccc(Cl)cc2)n1	-7
Cc1ccc(/C=C/C(=O)NC2CCCCCCC2)o1	0
Cc1cc(C)cc(N(CC(=O)N2CCOCC2)S(=O)(=O)c2ccccc2)c1	72
S=c1[nH]ncn1-c1ccccn1	7
CC(C)CN=C(NS(=O)(=O)c1ccccc1)C(Cl)(Cl)Cl	7
O=C(O/N=C/c1cccc([N+](=O)[O-])c1)C1CC1	209*
O=C(CCCn1c(=O)[nH]c2cc(Cl)ccc2c1=O)NCCCN1CCN(c2ccc(F)cc2)CC1	267*
Cc1c(C)n(C(=O)CN2CCC(C)CC2)c2ccccc12	3
O=C(CSc1ccc(-c2cccc([N+](=O)[O-])c2)nn1)NCc1ccccc1	266*
O=S(=O)(NCc1cccnc1)c1ccc2c(c1)OCCO2	469*
Cc1cc(C)c(NC(=O)Cc2ccc(-n3cccc3)cc2)c(C)c1	3
CCc1c(C)c(C#N)c2nc3ccccc3n2c1NCC1CCCO1 (stereo not drawn)	79*
O=C(CSCc1ccccc1)N1CCN(c2ccccc2)CC1	118
Cc1oc2ccc(OC(=O)c3cccs3)cc2c1C(=O)OC(C)C	7
O=C(CN1CCC(NC(=O)c2cccc(F)c2)CC1)NCc1ccccc1F	7
O=C(CN1CCCc2ccccc21)NCCc1ccc(Cl)cc1	300*
CCCCn1c2ccc(F)cc2c2nnc(NN)nc21	-3
O=S1(=O)N=C2CCCCCN2C(c2ccc(Br)cc2)N1 (stereo not drawn)	6
SMILES	INS promoter act
CC(C)Cc1nnc(NC(=O)CS(=O)(=O)Cc2ccccc2)s1	6
Cc1ccc(/C=C/C(=O)Nc2ccc(S(=O)(=O)Nc3ncccn3)cc2)cc1	-7
C=CCNc1nc(Cl)nc(Nc2ccc(OCC)cc2)n1	7
O=C(CSc1nnc(-c2ccco2)n1Cc1ccccc1)c1ccc(F)cc1	4
CC1C/C(=C\c2cccnc2)C(=O)/C(=C/c2cccnc2)C1 (stereo not drawn)	8
O=C(NCC(=O)N(Cc1cccs1)C(C(=O)NC1CCCCC1)c1cccnc1)c1ccco1 (stereo not drawn)	123
C[C@H](CO)NC(=O)[C@H](C)[C@H]1C[C@]1(C)[C@H](NC(=O)OCc1ccccc1)c1ccccc1	0
Fc1cccc(-n2ncc(-c3nnnn3-c3ccccc3)c2C(F)(F)F)c1	529*
O=C(N/N=C/c1cccs1)c1cc(-c2cccc3ccccc23)n[nH]1	-3
Cc1ccc(-c2ccc(C(=O)O)c(C)n2)cc1	386*
O=C(NC(c1ccccc1)c1ccccc1)c1ccc(S(=O)(=O)C(F)F)cc1	0
COCCN(C(=O)C1CC1)c1nnc(-c2cccc(C)c2)s1	182*
Cc1ccc(S(=O)(=O)NCCSc2nnnn2C)cc1	0
C=CCNC(=S)/C(=C(/[O-])c1ccccc1Br)[n+]1ccccc1	0
Cc1cc(C)c(NC(=O)C2CCCN2C(=O)NC2CCCCC2)c(C)c1 (stereo not drawn)	10
C=CCNC(=O)CN(c1cccc(Br)c1)S(C)(=O)=O	3
Cc1ccc2nc(C(=O)N3CCc4c([nH]c5ccccc45)C3c3ccccn3)cn2c1 (stereo not drawn)	7
Cc1ccc(N2C(=O)c3cccc4c(Oc5ccccc5[N+](=O)[O-])ccc(c34)C2=O)c(C)c1	0
C=CCn1c(SCc2nc3sc4c(c3c(=O)[nH]2)CCCC4)nc2ccccc2c1=O	5
Cc1ncc([N+](=O)[O-])n1CCOC(=O)Nc1ccc(Cl)c(Cl)c1	0
CC(C)CNc1cc(Cl)c(S(=O)(=O)NCC(C)C)cc1C(=O)O	0
O=C1OC(N2CCN(C/C=C/c3ccccc3)CC2)c2ccccc21 (stereo not drawn)	-83
CC(C)(C)C(=O)COC(=O)C1CC(=O)N(c2ccccc2)C1 (stereo not drawn)	4
Cc1cccc(NC(=S)N/C(=N/S(=O)(=O)c2ccccc2)c2ccccc2)c1	-8
CNC(=O)CN(C#N)c1nc(N(C)C)nc(N(C)C)n1	-76
Cc1nnsc1C(=O)NC(C)c1ccccc1 (stereo not drawn)	-8
CN(Cc1nc(-c2ccncc2)no1)S(=O)(=O)c1ccccc1	24
